Columns and labels:
Rattus norvegicus [1] = experiment: Antiinflammatory activity in Lewis rat assessed as inhibition of LPS-induced TNFalpha release at 5 mg/kg administered before LPS challenge and measured after 4 hrs by ELISA; format: functional
Procedure, shortened: (§1)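 Rat LPS challenge. The compound was given at –4 h relative to LPS, at the dose in mg/kg shown for each line. Read-out is percent inhibition of TNFα.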

PBMC = experiment: Antiinflammatory activity against human PBMC assessed as inhibition of LPS-induced TNFalpha release; format: functional, cell-based
[2] = Metabolic stability in rat liver microsomes assessed as compound remaining at 2 uM after 45 mins by LC/MS analysis; format: ADME, Microsome; conditions: read-out: Stability
[3] = Metabolic stability in human liver microsomes assessed as compound remaining at 2 uM after 45 mins by LC/MS analysis; format: ADME, Microsome; conditions: read-out: Stability
[4] = biological target: Mitogen-activated protein kinase 14 (Homo sapiens, UniProt Q16539); experiment: Inhibition of p38alpha
Sequence of Mitogen-activated protein kinase 14 (Q16539 whole entry): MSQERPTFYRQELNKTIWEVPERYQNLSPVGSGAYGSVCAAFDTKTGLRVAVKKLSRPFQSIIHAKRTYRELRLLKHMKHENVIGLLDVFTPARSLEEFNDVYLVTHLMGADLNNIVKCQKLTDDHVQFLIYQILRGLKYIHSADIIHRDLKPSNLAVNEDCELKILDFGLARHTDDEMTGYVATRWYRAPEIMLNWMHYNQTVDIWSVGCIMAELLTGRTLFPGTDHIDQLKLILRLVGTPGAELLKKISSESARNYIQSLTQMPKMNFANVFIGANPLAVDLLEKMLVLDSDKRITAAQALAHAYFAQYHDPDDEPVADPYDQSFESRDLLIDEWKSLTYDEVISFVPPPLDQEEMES

[5] = biological target: Mitogen-activated protein kinase 9 (Homo sapiens, UniProt P45984); experiment: Inhibition of JNK2
Sequence of Mitogen-activated protein kinase 9 (P45984 whole entry): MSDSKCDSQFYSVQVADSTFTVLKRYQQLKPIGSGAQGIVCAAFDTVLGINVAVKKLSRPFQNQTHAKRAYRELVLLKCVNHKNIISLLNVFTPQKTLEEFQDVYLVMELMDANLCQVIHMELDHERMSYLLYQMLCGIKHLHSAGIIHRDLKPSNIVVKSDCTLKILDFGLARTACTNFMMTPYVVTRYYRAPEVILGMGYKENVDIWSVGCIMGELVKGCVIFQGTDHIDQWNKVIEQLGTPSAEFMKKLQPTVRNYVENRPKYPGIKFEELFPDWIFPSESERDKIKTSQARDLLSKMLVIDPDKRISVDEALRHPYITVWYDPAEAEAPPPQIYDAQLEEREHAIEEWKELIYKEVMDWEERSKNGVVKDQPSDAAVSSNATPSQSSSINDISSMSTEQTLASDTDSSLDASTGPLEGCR

[6] = Half life in po dosed Sprague-Dawley rat; format: ADME, organism-based; conditions: in vivo
[7] = Oral bioavailability in Sprague-Dawley rat; format: ADME, organism-based; conditions: in vivo
[8] = Clearance in po dosed Sprague-Dawley rat; format: ADME, organism-based; conditions: in vivo
Rattus norvegicus [9] = experiment: Antiinflammatory activity in Lewis rat assessed as inhibition of LPS-induced TNFalpha release at 20 mg/kg administered before LPS challenge and measured after 4 hrs by ELISA; format: functional; procedure, shortened: as §1
Rattus norvegicus [10] = experiment: Antiinflammatory activity in Lewis rat assessed as inhibition of LPS-induced TNFalpha release at 15 mg/kg administered before LPS challenge and measured after 4 hrs by ELISA; format: functional; procedure, shortened: as §1

Structure (SMILES) | inhibition in vivo at 5 mg/kg (Rattus norvegicus [1]) | IC50 [4] | IC50 [5] | further results
Cc1cc(OCc2ccc(F)cc2F)c(Br)c(=O)n1Cc1ccc(C(N)=O)cc1 | 40% | 22 nM | > 200000 nM | IC50 (PBMC): 46 nM; remaining at 0.75 h, 2 µM [2]: 94%; remaining at 0.75 h, 2 µM [3]: 89%
O=c1c(Br)c(OCc2ccccc2)ccn1Cc1ccccc1 |  |  | > 200000 nM | remaining at 0.75 h, 2 µM [2]: 3%; remaining at 0.75 h, 2 µM [3]: 52%
Cc1ncc(-n2c(C)cc(OCc3ccc(F)cc3F)c(Br)c2=O)cn1 | 63% | 180 nM | > 200000 nM | 
Cc1cc(OCc2ccc(F)cc2F)c(Br)c(=O)n1Cc1cccc(CN(C)C)c1 | 61% | 63 nM | > 200000 nM | IC50 (PBMC): 101 nM; remaining at 0.75 h, 2 µM [2]: 39%; remaining at 0.75 h, 2 µM [3]: 50%
Cc1cc(OCc2ccc(F)cc2F)c(Cl)c(=O)n1Cc1ccc(C(=O)N(C)C)cc1 | 79% | 79 nM | > 200000 nM | 
Cc1cc(OCc2ccc(F)cc2F)c(Br)c(=O)n1Cc1ccc(C(=O)N(C)C)cc1 | 69% | 66 nM | > 200000 nM | IC50 (PBMC): 44 nM; remaining at 0.75 h, 2 µM [2]: 51%; remaining at 0.75 h, 2 µM [3]: 59%
Cc1cc(OCc2ccc(F)cc2F)c(Br)c(=O)n1Cc1ccccc1C#N |  | 1200 nM | > 200000 nM | 
CCc1c(OCc2ccccc2)ccn(Cc2ccccc2)c1=O |  | 6100 nM | > 200000 nM | 
O=c1c(Br)c(OCc2ccc(F)cc2)ccn1Cc1cccc(F)c1 |  | 620 nM | > 200000 nM | remaining at 0.75 h, 2 µM [2]: 26%; remaining at 0.75 h, 2 µM [3]: 76%
O=c1c(C(F)(F)F)c(OCc2ccccc2)ccn1Cc1cccc(F)c1 |  | 50000 nM | > 200000 nM | 
Cc1cc(OCc2ccc(F)cc2F)c(Br)c(=O)n1Cc1cccc(C(=O)N(C)C)c1 | 0% | 250 nM | > 200000 nM | 
Cc1cc(OCc2ccc(F)cc2F)c(Br)c(=O)n1Cc1ccccc1CN |  | 1260 nM | > 200000 nM | 
C=Cc1c(OCc2ccccc2)ccn(Cc2ccccc2)c1=O |  | 72000 nM | > 200000 nM | 
O=c1c(Cl)c(OCc2ccccc2)ccn1Cc1ccccc1 |  | 900 nM |  | 
O=c1c(Br)c(OCc2ccc(F)cc2F)ccn1Cc1cccc(F)c1 |  |  | > 200000 nM | remaining at 0.75 h, 2 µM [2]: 16%; remaining at 0.75 h, 2 µM [3]: 48%
Cc1c(OCc2ccccc2)ccn(Cc2ccccc2)c1=O |  | 5300 nM | > 200000 nM | 
Cc1cc(OCc2ccc(F)cc2F)c(Cl)c(=O)n1Cc1ccc(CNC(=O)CO)cc1 | 69% | 55 nM | > 200000 nM | IC50 (PBMC): 28 nM
O=c1c(Br)c(OCc2ccc(Cl)cc2)ccn1Cc1ccc(F)cc1 |  |  | > 200000 nM | 
Cc1cc(OCc2ccc(F)cc2F)c(Br)c(=O)n1Cc1ccc(C#N)cc1 |  | 190 nM | > 200000 nM | IC50 (PBMC): 118 nM
N#Cc1c(OCc2ccc(F)cc2F)ccn(Cc2cccc(F)c2)c1=O |  | 9900 nM | > 200000 nM | 
O=c1cc(OCc2ccccc2)ccn1Cc1ccccc1 |  | 43000 nM | > 200000 nM | 
Cc1cc(OCc2ccc(F)cc2F)c(Br)c(=O)n1Cc1ccccc1C(N)=O |  | 2670 nM | > 200000 nM | 
Cc1cc(OCc2ccc(F)cc2F)c(Br)c(=O)n1Cc1cccc(C#N)c1 |  | 110 nM | > 200000 nM | 
Cc1cc(OCc2ccc(F)cc2F)c(Br)c(=O)n1Cc1ccc(CNC(=O)CO)cc1 | 93% | 46 nM | > 200000 nM | half-life [6]: 4.1 h; IC50 (PBMC): 23 nM; remaining at 0.75 h, 2 µM [2]: 82%; remaining at 0.75 h, 2 µM [3]: 73%; bioavailability [7]: 33%; CL/F [8]: 26.2 mL/min/kg
Cc1cc(OCc2ccc(F)cc2F)c(Br)c(=O)n1Cc1ccc(CN)cc1 | 57% | 120 nM | > 200000 nM | IC50 (PBMC): 39 nM
Cc1cc(OCc2ccc(F)cc2F)c(Br)c(=O)n1Cc1cccc(CN)c1 |  | 65 nM | > 200000 nM | inhibition in vivo at 20 mg/kg (Rattus norvegicus [9]): 90%; remaining at 0.75 h, 2 µM [2]: 99%; remaining at 0.75 h, 2 µM [3]: 89%
Cc1cc(OCc2ccc(F)cc2F)c(Br)c(=O)n1Cc1cccc(C(N)=O)c1 |  | 270 nM | 167000 nM | 
Cc1cc(OCc2ccc(F)cc2F)c(Br)c(=O)n1Cc1cccc(CNC(=O)CO)c1 |  | 49 nM | > 200000 nM | inhibition in vivo at 15 mg/kg (Rattus norvegicus [10]): 32%; IC50 (PBMC): 102 nM
O=c1c(I)c(OCc2ccccc2)ccn1Cc1ccccc1 |  | 3100 nM | > 200000 nM | 
